# D1 mod: allosterically modulates the human D1 dopamine receptor; 58,000 tested, 5.9% active; B-score at 10 µM; HEK293 D1, CRE-luciferase, dopamine EC30 potentiation; actives deviate in either direction; P21728;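 active = luminescence count or its row- and column-corrected plate score outside the 99.7% band of the plate's sample wells, on either side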
# S1P1 ag-PAM: S1P1 (human) agonism or agonism potentiation; 56,000 tested, 0.57% active; activation, % at 9.5 µM; S1P1 CRE-bla cells, forskolin, beta-lactamase FRET, potentiator mode; S1P1 agonist co-added at EC20, 2 nM; 100% = saturating reference agonist, 0% = basal; P21453;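 active = activation above a cutoff set at the mean activation of all tested compounds plus 3 SD, cut at about 54% in these data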;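 note: forskolin at 4 µM as EC80 and the EC20 agonist is SEW2871; 100% = SEW2871 at its EC100 plus forskolin at EC80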
# Target sequence (P21453 whole entry, looked up): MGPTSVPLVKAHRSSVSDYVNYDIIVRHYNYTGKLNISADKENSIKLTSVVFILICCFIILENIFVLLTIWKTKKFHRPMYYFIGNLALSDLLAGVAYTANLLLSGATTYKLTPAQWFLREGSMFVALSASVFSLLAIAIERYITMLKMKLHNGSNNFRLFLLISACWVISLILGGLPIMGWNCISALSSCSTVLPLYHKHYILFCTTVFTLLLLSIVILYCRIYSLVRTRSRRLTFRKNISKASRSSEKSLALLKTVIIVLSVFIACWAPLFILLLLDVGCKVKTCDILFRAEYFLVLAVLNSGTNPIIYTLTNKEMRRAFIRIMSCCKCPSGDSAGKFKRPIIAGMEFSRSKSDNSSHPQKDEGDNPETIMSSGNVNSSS
# S1P3 ag: S1P3 (human) receptor agonism. 60,000 tested, 0.1% active. S1P3 NFAT-BLA reporter cells, FRET ratio; relative to 1 µM S1P, basal subtracted. activation, % at 4.5 µM. Q99500. AID 373;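 active = activation above the screen-wide mean plus 3 SD, cut at about 4.5% in these data, passing the limit was not always enough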
#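 Benchmarks: high control 1 µM S1P / System: stable CHO line with human S1P3, Gα16, NFAT-BLA reporter / Dosing: single compound concentration, 4.5 µM final / Timing: 4 h compound at 37 °C, 2 h substrate at RT / Measured by: FRET β-lactamase substrate fluorescence, excitation 405 nm, 460/535 nm emission ratio, background-subtracted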
# M1 ag: activates the M1 muscarinic receptor. AID 626. B-score at 10 µM. 64,000 tested, 3% active. CHO-M1 cells, Fluo-4 calcium fluorescence, agonist mode; hits give high values;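 active = fluorescence rise, raw or as B-score row- and column-corrected plate score, outside the 99.7% band of its plate's samples, either direction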
# M1 antagonist: M1 muscarinic receptor (rat) antagonism | B-score at 10 µM | AID 628 | CHO-M1 cells, Fluo-4 calcium, ACh EC80 antagonist mode; hits give low values | P08482 | 64,000 tested, 3.4% active;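 active = calcium fluorescence response, raw or row-and-column corrected B-score, differing from the plate sample mean either way at a set confidence level, mostly lower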
# M1 antag confirm: confirmation of rat M1 muscarinic receptor antagonists; shares compounds with M1 antagonist; CHO-M1 cells, Fluo-4 calcium, ACh EC80 antagonism; hits give low values; calcium response (max-min fluorescence) at 10 µM; 1,700 tested, 43% active;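 active = calcium response below the same-plate mean of wells given acetylcholine alone at its 80%-effect dose, minus 3 SD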;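 note: raw fluorescence intensity difference in arbitrary instrument units and not normalized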
# mGluR4 antag: mGluR4 (human) activity, M1 antagonist secondary assay; shares compounds with M1 antagonist; CHO-mGluR4 calcium flux, Fluo-4 fluorescence, glutamate EC80; hits give low values; fluorescence response (max-min) at 10 µM; 1,700 tested, 0.9% active;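 active = fluorescence response below the plate's average for near-maximal glutamate wells, less 3 SD of those wells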;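 note: raw unnormalized fluorescence span taken in the window right after glutamate addition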
# Starred values were filed as active, the others as inactive; / = no result given. An excerpt weighted towards active compounds, which were near 11% of everything screened.
SMILES,D1 mod,S1P1 ag-PAM,S1P3 ag,M1 ag,M1 antagonist,M1 antag confirm,mGluR4 antag
Cc1ccc(NC(=O)CSc2nnc(-c3ccncc3)n2N)cc1C,0.886,/,/,0.855,0.734,/,/
CC(=O)N(Cc1ccccc1)c1ccc(C(=O)O)cc1,/,5.6,-2.7,-0.264,-2.03*,16.1*,232
O=C(CSc1nnc2sc3ccccc3n12)c1ccco1,0.508,19.2,-0.7,-0.0371,1.02,/,/
Cn1c(C(=O)NCCN2CCCCCC2)cc2c(=O)n(C)c3ccccc3c21,-0.261,-22.1,-1.4,1.74,-3.69*,430*,209
CCOC(=O)c1c(NC(=O)CN2CCOCC2)sc2c1CCCC2,0.614,-40.5,-0.5,0.172,1.27,/,/
COc1ccc(-c2nc(NC(=O)CSc3nnc(C)s3)ns2)cc1,0.774,36.2,-0.6,-0.179,0.192,/,/
COC(=O)c1sccc1NC(=O)c1c(C)noc1C,1.3,-57.7,-1.1,0.268,2.03,/,/
COc1ccc(OC)c2c(C)cc(N3CCCN(C)CC3)nc12,/,/,/,0.142,-0.462,/,/
CCCCOc1ccc(C(=O)N2CCC(C)CC2)cc1,-0.0605,-12.4,-0.5,0.667,0.0838,/,/
CCOc1ccc2nc(SCC#N)c(C#N)cc2c1,-0.00212,-47.0,1.3,0.61,-0.229,/,/
N=c1c2c3c(sc2nc2n1CCC2)CCCC3,-0.112,-20.1,-1.1,-0.0407,-1.93*,634,255
Cc1cc(C(=O)N2CCN(C(c3ccccc3)c3ccccc3)CC2)on1,/,87.5*,0.1,-0.00288,-1.35*,361*,241
COc1ccc(NC2=NC3(CCCCC3)N=C(N)N2)cc1,-1.78,-22.6,0.4,0.366,-0.0225,/,/
O=C(CSc1nnnn1-c1cccnc1)NCc1cccs1,0.252,0.7,0.0,-0.36,0.119,/,/
CC1CCCC(C)N1CC(O)COc1ccc(Cl)cc1 (centres undefined),-0.518,1.8,-1.9,-0.115,-3.18*,501*,224
COC(=O)CSc1ncnc2c1sc1nc(-c3ccco3)c3c(c12)CC(C)(C)OC3,/,8.6,11.3,-0.29,0.667,/,/
NC(=O)CSc1nnc(-c2ccc(S(=O)(=O)N3CCOCC3)cc2)n1CC1CCCO1 (centres undefined),/,-2.0,-1.2,0.444,-1.97,/,/
CCC1=NC(c2ccccc2OC)N(O)C1(C)C (centres undefined),-0.225,-35.3,-0.7,0.11,-15.3*,257*,189
Cc1ccc(-c2c(C#N)c(N)nc3c2CCCCC3)o1,/,/,-1.1,-0.738,-0.161,/,/
CC(=O)Nc1ccc(SCC(=O)c2cc(C)n(Cc3cccs3)c2C)cc1,0.0601,12.6,0.1,0.291,0.0566,/,/
CCOC(=O)c1c(C)oc2ccc(O)c(CN(C)C)c12,-1.34,-16.9,-0.3,-0.00901,-1.3*,460,234
CCN(C(=O)Cc1c(C(=O)O)[nH]c2ccccc12)c1cc(OC)ccc1OC,-0.0249,/,/,-0.637,-2.24*,448,207
Cc1cc(C)c(S(=O)(=O)N(C)CC(=O)NC2CCCC2)c(C)c1,/,-2.0,-0.9,0.711,0.204,/,/
COC(=O)C(C(=O)N1CCN(C)CC1)C1CCCCCC1 (centres undefined),0.656,1.7,0.0,-0.411,-3.27*,527,228
COc1ccc(-c2nc3n(n2)C(c2ccccc2Cl)C(C(N)=O)=C(C)N3)cc1 (centres undefined),-0.00196,-16.4,0.2,0.341,-2.97*,626,245
SMILES,D1 mod,S1P1 ag-PAM,S1P3 ag,M1 ag,M1 antagonist,M1 antag confirm,mGluR4 antag
Cc1nn(-c2ccccc2)c2c1C(O)n1c(nc3ccccc31)S2 (centres undefined),2.5,-5.8,-0.6,2.21,-0.822,/,/
CC(C)c1nc(N2CCN(C(=O)c3ccco3)CC2)c2c3c(sc2n1)CCCC3,-0.0102,-60.5,-1.1,-0.00364,-0.562,/,/
CCN(CCCNC(=O)c1c(C)cc(=O)oc1C)c1cccc(C)c1,-0.856,/,/,-0.205,-2.95*,522*,266
CCN(CC)C(=O)CSc1nnc([C@H](CCSC)NC(=O)OC(C)(C)C)o1,-0.0296,-4.1,0.0,-0.57,0.162,/,/
CCOC(=O)c1ccc(N2C(=O)CC(N3CCN(C/C=C/c4ccccc4)CC3)C2=O)cc1 (centres undefined),0.2,-17.3,-2.6,-2.07,-3.8*,494*,231
CCCS(=O)(=O)N1CCCC(C(=O)N2CCOCC2)C1 (centres undefined),-0.26,-31.9,-0.4,0.19,0.0291,/,/
CCOC(=O)c1c(C(F)(F)C(F)(F)C(F)(F)C(F)(F)F)n[nH]c1C,/,-0.7,-4.6,-0.391,-0.968,/,/
CC(C)=CCCC(C)CN(C)CCc1ccccn1 (centres undefined),-0.288,-19.5,-1.6,0.717,-3.11*,569*,198
Cc1oc(-c2ccccc2F)nc1CSCC(=O)NCc1ccc2c(c1)OCO2,0.992,13.7,-1.2,0.45,0.867,/,/
CC(C)CC(NC(=O)C1CCC(C)CC1)C(=O)Nc1ccccn1 (centres undefined),/,/,/,0.0145,-3.41*,518,188
COc1cc2nc(-c3ccccc3)nc(N3CCCC3)c2cc1OC,/,-10.0,-5.1,-0.718,-0.339,/,/
Cc1sc2ncnc(OCC(=O)c3ccc(S(=O)(=O)N4CCCC4)cc3)c2c1C,1.1,8.2,-0.2,-0.296,-3.11*,540,236
Cc1ccc(Nc2nc(CSc3nnnn3C)cs2)cc1,-1.14,14.1,1.9,-0.32,-4.78*,464,229
Cc1ccc(C2CC(c3ccc(C)cc3)n3nc(N)nc3N2)cc1 (centres undefined),0.0622,-21.3,-0.8,-1.49,-0.0364,/,/
COc1ccc(C2N=C(c3ccccc3)C(C)(C)N2O)cc1OC (centres undefined),-0.105,-14.6,-0.1,-0.948,0.224,/,/
Cc1c(N(C(=O)Nc2ccccc2)C2=NCC(C)S2)c(=O)n(-c2ccccc2)n1C (centres undefined),0.0217,1.1,-0.6,0.663,-4.4*,604,242
CCn1c(=O)cc(SCC(=O)N2CCN(Cc3ccc4c(c3)OCO4)CC2)c2ccccc21,-0.771,/,/,0.33,-5.72*,432*,236
O=C1CC(SCCO)C(=O)N1c1ccc(Oc2ccccc2)cc1 (centres undefined),-0.726,/,-0.5,0.0204,-2.75*,597,252
CCN(CCNC(=O)C1CCN(c2nnc(-n3cccc3)s2)CC1)c1ccccc1,-1.24,-1.7,0.7,-0.426,-0.826*,630,192
Cn1c(=O)c2sccc2n2c(CCCC(=O)NCc3ccc4c(c3)OCO4)nnc12,-0.241,/,/,0.802,-0.0338,/,/
